Reference: ChEMBL document CHEMBL1135937, “Further studies on conformationally constrained tricyclic tropane analogues and their uptake inhibition at monoamine transporter sites: synthesis of (Z)-9-(substituted arylmethylene)-7-azatricyclo[4.3.1.0(3,7)]decanes as a novel class of serotonin transporter inhibitors” (J Med Chem, 2002)

How the values were obtained:
[1] = target: Sodium-dependent dopamine transporter (Rattus norvegicus, UniProt P23977); test: Ability to inhibit high affinity reuptake of [3H]DA from dopamine transporter into nerve endings synaptosomes; format: subcellular, Brain
Sodium-dependent dopamine transporter, sequence (P23977 whole entry): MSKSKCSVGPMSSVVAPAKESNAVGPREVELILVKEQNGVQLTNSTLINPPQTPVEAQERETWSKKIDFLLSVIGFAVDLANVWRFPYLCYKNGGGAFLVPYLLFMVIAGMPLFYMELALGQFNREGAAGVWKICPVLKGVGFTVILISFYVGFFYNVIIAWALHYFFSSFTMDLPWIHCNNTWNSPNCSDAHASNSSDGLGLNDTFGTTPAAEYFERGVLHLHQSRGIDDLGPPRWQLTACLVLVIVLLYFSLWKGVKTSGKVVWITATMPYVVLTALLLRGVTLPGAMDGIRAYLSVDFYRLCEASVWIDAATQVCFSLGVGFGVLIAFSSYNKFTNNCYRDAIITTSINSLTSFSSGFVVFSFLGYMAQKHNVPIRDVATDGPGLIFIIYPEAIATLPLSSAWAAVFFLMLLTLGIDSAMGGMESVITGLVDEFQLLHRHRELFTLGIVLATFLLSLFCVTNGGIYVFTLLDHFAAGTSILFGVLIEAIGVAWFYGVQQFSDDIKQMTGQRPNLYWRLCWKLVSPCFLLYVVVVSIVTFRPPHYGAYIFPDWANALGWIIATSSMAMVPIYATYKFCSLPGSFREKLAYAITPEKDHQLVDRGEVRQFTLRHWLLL
Outline: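 Rat striatal P2 synaptosomes in modified KRH buffer (pH 7.4, with nialamide), preincubated with drug for 30 min at 4 °C, then 15 min at 37 °C. Uptake of [3H]DA (~5 nM final) ran for 5 min and was stopped by cold Na-free buffer and filtration. IC50 from six concentrations in triplicate; Ki by Cheng–Prusoff, 2–4 experiments.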

[2] = target: Sodium-dependent serotonin transporter (Rattus norvegicus, UniProt P31652); test: Inhibition of high affinity re-uptake of [3H]5-HT (serotonin) into nerve ending synaptosomes; format: subcellular, Brain
Sodium-dependent serotonin transporter, sequence (P31652 whole entry): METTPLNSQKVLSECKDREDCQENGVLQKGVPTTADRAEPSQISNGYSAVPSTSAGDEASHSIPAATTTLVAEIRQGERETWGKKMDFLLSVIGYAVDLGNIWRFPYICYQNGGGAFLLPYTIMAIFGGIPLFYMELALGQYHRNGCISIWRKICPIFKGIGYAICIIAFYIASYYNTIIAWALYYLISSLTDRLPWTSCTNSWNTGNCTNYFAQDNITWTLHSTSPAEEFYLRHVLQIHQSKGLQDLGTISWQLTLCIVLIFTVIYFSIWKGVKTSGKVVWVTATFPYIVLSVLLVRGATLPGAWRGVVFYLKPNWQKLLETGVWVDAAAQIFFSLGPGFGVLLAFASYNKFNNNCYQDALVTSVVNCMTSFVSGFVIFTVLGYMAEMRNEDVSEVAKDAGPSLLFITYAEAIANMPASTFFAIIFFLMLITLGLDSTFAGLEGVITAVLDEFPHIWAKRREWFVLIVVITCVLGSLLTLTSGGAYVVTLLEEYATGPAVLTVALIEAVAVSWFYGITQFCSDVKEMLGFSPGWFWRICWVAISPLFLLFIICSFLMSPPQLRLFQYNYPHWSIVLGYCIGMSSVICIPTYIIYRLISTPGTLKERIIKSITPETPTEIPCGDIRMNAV
Outline: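 Synaptosomes (P2) from rat midbrain in modified KRH buffer (pH 7.4, with nialamide), preincubated with drug for 30 min at 4 °C, then 15 min at 37 °C. [3H]5-HT (~5 nM final) uptake ran for 5 min, then filtration and scintillation counting. IC50 from six concentrations in triplicate; Ki by Cheng–Prusoff, 2–4 experiments.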

[3] = Uptake ratio Ki of dopamine relative to serotonin (5-HT) at monoamine transporter
[4] = target: Norepinephrine transporter (Rattus norvegicus, UniProt Q9WTR4); test: Ability to inhibit high affinity reuptake of [3H]-NE (Norepinephrine transporter) into nerve ending synaptosomes prepared from brain regions; format: subcellular
Norepinephrine transporter, sequence (Q9WTR4 whole entry): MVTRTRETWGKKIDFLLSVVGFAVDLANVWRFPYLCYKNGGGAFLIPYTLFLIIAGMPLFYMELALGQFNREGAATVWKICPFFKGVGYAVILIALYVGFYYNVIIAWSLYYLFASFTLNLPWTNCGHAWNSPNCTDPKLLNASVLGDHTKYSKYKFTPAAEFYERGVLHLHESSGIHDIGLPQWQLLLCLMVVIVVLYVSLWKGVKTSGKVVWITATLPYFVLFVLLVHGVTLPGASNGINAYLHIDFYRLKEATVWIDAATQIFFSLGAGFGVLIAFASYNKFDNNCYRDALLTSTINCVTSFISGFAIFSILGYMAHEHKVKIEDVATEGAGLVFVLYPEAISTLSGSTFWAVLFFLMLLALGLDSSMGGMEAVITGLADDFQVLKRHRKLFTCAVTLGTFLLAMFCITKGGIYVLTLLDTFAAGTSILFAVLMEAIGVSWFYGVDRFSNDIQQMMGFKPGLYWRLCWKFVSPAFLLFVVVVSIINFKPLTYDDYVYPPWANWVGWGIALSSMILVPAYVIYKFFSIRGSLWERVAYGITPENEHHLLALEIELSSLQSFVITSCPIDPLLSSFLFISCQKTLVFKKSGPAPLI

[5] = Uptake ratio Ki of norepinephrine relative to dopamine at monoamine transporter
[6] = Uptake ratio Ki of norepinephrine relative to serotonin (5-HT) at monoamine transporter

Compound	Ki [1] [nM]	Ki [2] [nM]	Ratio [3]	Ki [4] [nM]	Ratio [5]	Ratio [6]
CC(C)OC(=O)C1C2CC3CCC1N3C/C2=C\c1ccc(Cl)c(Cl)c1 (stereo not drawn)	1290	85.7	15	325	0.25	3.8
Clc1ccc(/C=C2\CN3C4CCC3C(COc3ccc(I)cc3)C2C4)cc1Cl (stereo not drawn)	13700	1170	11.7	2510	0.18	2.1
COC(=O)C1C2CC3CCC1N3C/C2=C\c1ccc(C(F)(F)F)cc1 (stereo not drawn)	–	12.6	–	1830	–	145
COC(=O)C1C2CC3CCC1N3C/C2=C\c1ccc(Br)c(Cl)c1 (stereo not drawn)	5420	2.3	2360	459	0.08	200
COC(=O)C1C2CC3CCC1N3C/C2=C\c1cccc2ccccc12 (stereo not drawn)	9720	121	80.3	5370	0.55	44
CC(=O)OCC1C2CC3CCC1N3C/C2=C\c1ccc2ccccc2c1 (stereo not drawn)	652	4.4	148	672	1.03	153
O=C(CCCCCCCCCC(=O)OCC1C2CC3CCC1N3C/C2=C\c1ccc(Cl)c(Cl)c1)OCC1C2CC3CCC1N3C/C2=C\c1ccc(Cl)c(Cl)c1 (stereo not drawn)	> 10000	8.5	> 1170	> 10000	–	> 1170
COC(=O)C1C2CC3CCC1N3C/C2=C\c1ccc(/C=C2\CN3C4CCC3C(C(=O)OC)C2C4)cc1 (stereo not drawn)	38900	993	39.2	33400	0.86	34
O=C(Oc1ccccc1)C1C2CC3CCC1N3C/C2=C\c1ccc(Cl)c(Cl)c1 (stereo not drawn)	4440	48.3	91.9	2410	0.54	49.9
COC(=O)C1C2CC3CCC1N3C/C2=C\c1ccc2ccc3cccc4ccc1c2c34 (stereo not drawn)	9920	860	11.5	–	–	–
COC(=O)C1C2CC3CCC1N3C/C2=C\c1ccc(F)c(F)c1 (stereo not drawn)	7440	101	73.7	394	0.05	3.9
CC(=O)OCC1C2CC3CCC1N3C/C2=C\c1cccc(Cl)c1 (stereo not drawn)	5980	92.9	64.4	1180	0.2	12.7
COC(=O)C1C2CC3CCC1N3C/C2=C\c1ccccc1 (stereo not drawn)	481	1140	0.42	53	0.11	0.05
COC(=O)C1C2CC3CCC1N3C/C2=C\c1ccc(C)cc1 (stereo not drawn)	649	15	43.3	146	0.22	9.7
COC(=O)C1C2CC3CCC1N3C/C2=C\c1ccc(F)cc1 (stereo not drawn)	6620	335	19.7	584	0.09	1.7
COC(=O)C1C2CC3CCC1N3C/C2=C\c1ccc(Cl)cc1 (stereo not drawn)	853	34.3	24.8	208	0.24	6
O=C(OCC1C2CC3CCC1N3C/C2=C\c1ccc2ccccc2c1)c1ccccc1 (stereo not drawn)	5530	0.1	55300	3220	0.58	32200
COC(=O)C1C2CC3CCC1N3C/C2=C\c1cccc(Cl)c1Cl (stereo not drawn)	850	354	2.4	1210	1.42	3.4
Cc1ccc(/C=C2\CN3C4CCC3C(COC(=O)c3ccccc3)C2C4)cc1Cl (stereo not drawn)	> 10000	2	> 20000	> 10000	–	> 20000
COC(=O)C1C2CC3CCC1N3C/C2=C\c1ccc(C)c(Cl)c1 (stereo not drawn)	> 10000	6.4	> 1560	198	< 0.02	31
CC(=O)OCC1C2CC3CCC1N3C/C2=C\c1ccc(Cl)c(Cl)c1 (stereo not drawn)	1870	1.6	1170	638	0.34	399
COC(=O)C1C2CC3CCC1N3C/C2=C\c1ccc(C(C)C)cc1 (stereo not drawn)	–	10.2	–	1110	–	109
O=C(OCC1C2CC3CCC1N3C/C2=C\c1cccc(Cl)c1)c1ccccc1 (stereo not drawn)	4040	11	367	6580	1.63	598

Compound	Ki [1] [nM]	Ki [2] [nM]	Ratio [3]	Ki [4] [nM]	Ratio [5]	Ratio [6]
COC(=O)C1C2CC3CCC1N3C/C2=C\c1ccc(I)cc1Cl (stereo not drawn)	6640	74	89.7	508	0.08	6.9
CN(C)C(=O)C1C2CC3CCC1N3C/C2=C\c1ccc(Cl)c(Cl)c1 (stereo not drawn)	6680	28.9	231	2020	0.3	69.9
CON(C)C(=O)C1C2CC3CCC1N3C/C2=C\c1ccc(Cl)c(Cl)c1 (stereo not drawn)	8620	30.7	281	396	0.05	12.9
O=C(OCC1C2CC3CCC1N3C/C2=C\c1ccc(Br)c(Cl)c1)c1ccccc1 (stereo not drawn)	> 10000	3.2	> 3120	3840	< 0.38	1200
O=C(OCC1C2CC3CCC1N3C/C2=C\c1ccc(I)c(Cl)c1)c1ccccc1 (stereo not drawn)	> 10000	–	> 6e+06	> 10000	–	> 6e+06
O=C(OCC1C2CC3CCC1N3C/C2=C\c1ccc(Cl)c(Cl)c1)c1ccccc1 (stereo not drawn)	14100	3.1	4550	3070	0.22	990
O=C(OCC1C2CC3CCC1N3C/C2=C\c1ccc(Br)cc1)c1ccccc1 (stereo not drawn)	3300	3.95	835	4470	1.35	1130
COC(=O)C1C2CC3CCC1N3C/C2=C\c1ccc(Cl)c(Cl)c1 (stereo not drawn)	1920	20	96	1000	0.52	50
CCC(=O)C1C2CC3CCC1N3C/C2=C\c1ccc(Cl)c(Cl)c1 (stereo not drawn)	6840	2.2	3110	651	0.1	296
COC(=O)C1C2CC3CCC1N3C/C2=C\c1ccc(I)c(Cl)c1 (stereo not drawn)	3140	1.8	1740	272	0.09	151
COC(=O)C1C2CC3CCC1N3C/C2=C\c1cccc(Cl)c1 (stereo not drawn)	7780	53.6	145	231	0.03	4.3
O=C(OCC1C2CC3CCC1N3C/C2=C\c1ccc(Cl)c(Cl)c1)c1ccc2ccccc2c1 (stereo not drawn)	> 10000	9.3	> 1070	5950	< 0.6	640
COC(=O)C1C2CC3CCC1N3C/C2=C\c1ccc2ccccc2c1 (stereo not drawn)	735	21	35	157	0.21	7.5
COC(=O)C1C2CC3CCC1N3C/C2=C\c1cc2ccccc2c2ccccc12 (stereo not drawn)	1640	233	7	13000	7.93	56
O=C(OCC1C2CC3CCC1N3C/C2=C\c1ccc(I)cc1)c1ccccc1 (stereo not drawn)	> 10000	–	> 100000	8190	< 0.82	81900
COC(=O)C1C2CC3CCC1N3C/C2=C\c1cc(Cl)cc(Cl)c1 (stereo not drawn)	5600	437	12.8	4100	0.73	9.4
COC(=O)C1C2CC3CCC1N3C/C2=C\c1ccc(C)c(C)c1 (stereo not drawn)	–	10.1	–	659	–	65
CNC(=O)C1C2CC3CCC1N3C/C2=C\c1ccc(Cl)c(Cl)c1 (stereo not drawn)	3780	29.8	127	417	0.11	14
O=C(OCC1C2CC3CCC1N3C/C2=C\c1ccc(Cl)c(Cl)c1)c1ccc(I)cc1 (stereo not drawn)	17700	48.7	363	8590	0.48	176
COC(=O)C1C2CC3CCC1N3C/C2=C\c1ccc(Br)cc1 (stereo not drawn)	495	11	45	178	0.36	16
COC(=O)C1C2CC3CCC1N3C/C2=C\c1ccc(OC)cc1 (stereo not drawn)	3130	56	55.9	187	0.06	3.3
Clc1ccc(/C=C2\CN3C4CCC3C(/C=C\c3ccccc3)C2C4)cc1Cl (stereo not drawn)	2110	245	8.6	2790	1.32	11.4
